Test results: PMC12279052 (RSC Advances, 2025)
≈ marks a conversion by molar mass, not a printed value.

What was measured:
[1] = Thermal stability by TG/DTG; format: physicochemical; conditions: first decomposition process, 10 K min^−1, argon
Summary of the method: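 Simultaneous thermal analysis ran from 30–500 °C at 10 K min−1 on 3–5 mg sample in an Al2O3 crucible, with α-Al2O3 as reference. Argon served as protective gas at 20 mL min−1 and as purge gas at 60 mL min−1.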

[2] = Octanol–water partition coefficient, shake-flask method; format: physicochemical
Summary of the method: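 Shake-flask partitioning was run at 25 and 37 °C in water, SGF (pH 1.2), SIF (pH 6.8) or SBF (pH 7.4). Fluids were prepared per USP without enzyme and pre-saturated with n-octanol (24 h shaking, 24 h separation). Test compound in buffer-saturated octanol (5 mL) was shaken 24 h with 5 mL octanol-saturated buffer, then centrifuged 10 min. The octanol phase was read by UV at 200 nm, and log Ko/w = log Co/(C−Co).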

[3] = Conductivity in low concentration region; format: physicochemical; conditions: in water
Summary of the method: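 Conductivity of aqueous test compound solutions was measured at each temperature in double-distilled deionized water (0.8 − 1.0 × 10−4 S m−1 at 298.15 K). The digital meter and electrode were calibrated with standard KCl, and the thermostat held ±0.02 K; relative standard uncertainty was ±3%.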

[4] = Aggregation in water by electrical conductivity; format: physicochemical; conditions: for cmc: conductivity, water; for ionization degree α: micelle (cmc); for ΔG^0m / ΔH^0m / ΔS^0m / −TΔS^0m: micellization (cmc)
Summary of the method: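 Conductivity of aqueous test compound solutions was measured with a digital conductivity meter and electrode, calibrated against standard KCl, with a thermostat holding ±0.02 K and ±3% relative uncertainty. cmc and cac were taken from the break points, found by fitting the Aguiar equation. α came from the ratio of post- to pre-transition slopes (A2/A1), and micellization thermodynamic functions from the mass action model.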

[5] = Steady-state fluorescence with pyrene probe; format: physicochemical; conditions: 298.15 K; for cmc: Fluorescence (pyrene I1/I3), water; for N agg (aggregation number): ST = 2.5 cmc, fluorescence quenching with CPC
Summary of the method: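 Pyrene (1 μM) served as probe at 298.15 K. Excitation was 335 nm, emission 355–650 nm, slits 2.5 nm, 700 V, 240 nm min−1, in a 1 cm quartz cuvette. cmc came from a Boltzmann fit of I1/I3 (373/384 nm). For Nagg, test compound at 2.5 cmc was quenched with cetylpyridinium chloride at 0.2–1.0 × 10−4 mol dm−3, and Nagg was derived from linear ln(I0/I) versus [Q].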

[6] = Density measurement, apparent molar volume at infinite dilution in water; format: physicochemical; conditions: aqueous solution
Summary of the method: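 Solution density was measured with a vibrating-tube densitometer calibrated with dry air and double-distilled water, with Peltier temperature control at ±0.01 K and density uncertainty 2.0 × 10−4 g cm−3. Apparent molar volumes were computed versus molality. Infinite-dilution values came from the Redlich–Mayer equation with empirical parameters Sv and Bv.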

[7] = system: Escherichia coli ATCC25922; assay: Antibacterial activity, broth dilution MIC; format: cell-based
[8] = system: Staphylococcus aureus ATCC29213; assay: Antibacterial activity, broth dilution MIC; format: cell-based; conditions: S. aureus, n = 3
[9] = system: Candida albicans ATCC10231; assay: Antimicrobial activity, broth dilution MIC; format: cell-based
[10] = system: Cutibacterium acnes ATCC6919; assay: Antibacterial activity, broth dilution MIC; format: cell-based
[11] = system: human lung cancer cell line A549; assay: Cell toxicity assay, MTT; format: cell-based
[12] = system: human hepatocellular carcinoma cell line HepG2; assay: Cell toxicity assay, MTT; format: cell-based
[13] = pH = 7.0 (ultrapure water), 25 °C
[14] = pH = 7.0 (ultrapure water), 37 °C

SMILES: CCCCCCC(=O)O.O=C1CCC[C@@H]2[C@H]3CCCN4CCC[C@@H](CN12)[C@@H]34 [[Mat][C7]]
- T onset (onset decomposition temperature) [1]: 185.5 °C
- Log K o/w ([2]; pH = 1.2 (SGF), 25 °C): −0.36
- Log K o/w ([2]; pH = 1.2 (SGF), 37 °C): 0.07
- Log K o/w ([2]; pH = 6.8 (SIF), 25 °C): 0.01
- Log K o/w ([2]; pH = 6.8 (SIF), 37 °C): 0.25
- Log K o/w [2, 13]: 0.42
- Log K o/w [2, 14]: 0.69
- Log K o/w ([2]; pH = 7.4 (SBF), 25 °C): 0.83
- Log K o/w ([2]; pH = 7.4 (SBF), 37 °C): 1.01
- Association constant KA ([3]; 298.15 K): 6.11 ± 0.61 dm^3 mol^−1
- Limiting molar conductivity Λ0 ([3]; 298.15 K): 47.78 ± 0.03 S cm^2 mol^−1
- Association constant KA ([3]; 303.15 K): 3.91 ± 0.48 dm^3 mol^−1
- Limiting molar conductivity Λ0 ([3]; 303.15 K): 52.96 ± 0.03 S cm^2 mol^−1
- Association constant KA ([3]; 308.15 K): 1.53 ± 0.37 dm^3 mol^−1
- Limiting molar conductivity Λ0 ([3]; 308.15 K): 59.37 ± 0.03 S cm^2 mol^−1
- cmc ([4]; 293.15 K): 0.00511 mol/kg
- cmc ([4]; 298.15 K): 0.00524 mol/kg
- cmc ([4]; 303.15 K): 0.00536 mol/kg
- cmc ([4]; 308.15 K): 0.00549 mol/kg
- cmc ([4]; 313.15 K): 0.00558 mol/kg
- ionization degree α ([4]; 293.15 K): 0.8986
- ionization degree α ([4]; 298.15 K): 0.8976
- ionization degree α ([4]; 303.15 K): 0.8989
- ionization degree α ([4]; 308.15 K): 0.8927
- ionization degree α ([4]; 313.15 K): 0.8987
- ΔG^0m ([4]; 293.15 K): -24.94 kJ/mol
- ΔH^0m ([4]; 293.15 K): -4.00 kJ/mol
- ΔS^0m ([4]; 293.15 K): 71.43 J mol^−1 K^−1
- −TΔS^0m ([4]; 293.15 K): -20.94 kJ/mol
- ΔG^0m ([4]; 298.15 K): -25.33 kJ/mol
- ΔH^0m ([4]; 298.15 K): -3.85 kJ/mol
- ΔS^0m ([4]; 298.15 K): 72.03 J mol^−1 K^−1
- −TΔS^0m ([4]; 298.15 K): -21.48 kJ/mol
- ΔG^0m ([4]; 303.15 K): -25.66 kJ/mol
- ΔH^0m ([4]; 303.15 K): -3.68 kJ/mol
- ΔS^0m ([4]; 303.15 K): 72.51 J mol^−1 K^−1
- −TΔS^0m ([4]; 303.15 K): -21.98 kJ/mol
- ΔG^0m ([4]; 308.15 K): -26.16 kJ/mol
- ΔH^0m ([4]; 308.15 K): -3.51 kJ/mol
- ΔS^0m ([4]; 308.15 K): 73.51 J mol^−1 K^−1
- −TΔS^0m ([4]; 308.15 K): -22.65 kJ/mol
- ΔG^0m ([4]; 313.15 K): -26.40 kJ/mol
- ΔH^0m ([4]; 313.15 K): -3.29 kJ/mol
- ΔS^0m ([4]; 313.15 K): 73.80 J mol^−1 K^−1
- −TΔS^0m ([4]; 313.15 K): -23.11 kJ/mol
- cmc [5]: 0.00554 mol/kg
- N agg (aggregation number) [5]: 25
- Apparent molar volume at infinite dilution V^0 2,φ ([6]; 293.15 K): 321.56 ± 0.09 cm^3 mol^−1
- Apparent molar volume at infinite dilution V^0 2,φ ([6]; 298.15 K): 323.31 ± 0.11 cm^3 mol^−1
- Apparent molar volume at infinite dilution V^0 2,φ ([6]; 303.15 K): 324.72 ± 0.10 cm^3 mol^−1
- Apparent molar volume at infinite dilution V^0 2,φ ([6]; 308.15 K): 326.82 ± 0.20 cm^3 mol^−1
- MIC ([7]; E. coli, n = 3): 33.0 mM
- MIC [8]: 132.1 mM
- MIC ([9]; C. albicans, n = 3): 66.0 mM
- MIC ([10]; C. acnes, n = 3): 66.0 mM
- IC50 ([11]; A549, MTT, 24 h, n = 3): 14 mM
- IC50 ([12]; HepG2, MTT, 24 h, n = 3): 4.47 mM

SMILES: O=C1CCC[C@@H]2[C@H]3CCCN4CCC[C@@H](CN12)[C@@H]34 [Matrine, reference compound]
- MIC ([7]; Escherichia coli, ATCC25922): 50.3 mM (≈ 12.5 mg/mL)
- MIC ([9]; Candida albicans, ATCC10231): 25.2 mM (≈ 6.26 mg/mL)
- MIC ([10]; Cutibacterium acnes, ATCC6919): 50.3 mM (≈ 12.5 mg/mL)
- IC50 ([11]; Homo sapiens, A549, 24 h): 11.8 mM
- IC50 ([12]; Homo sapiens, HepG2, 24 h): 4.27 mM

SMILES: CCCCCCCCCCC(=O)O.O=C1CCC[C@@H]2[C@H]3CCCN4CCC[C@@H](CN12)[C@@H]34 [[Mat][C11]]
- T onset (onset decomposition temperature) [1]: 199.4 °C
- Log K o/w ([2]; pH = 1.2 (SGF), 25 °C): −0.32
- Log K o/w ([2]; pH = 1.2 (SGF), 37 °C): 0.26
- Log K o/w ([2]; pH = 6.8 (SIF), 25 °C): 0.04
- Log K o/w ([2]; pH = 6.8 (SIF), 37 °C): 0.35
- Log K o/w [2, 13]: 0.77
- Log K o/w [2, 14]: 0.91
- Log K o/w ([2]; pH = 7.4 (SBF), 25 °C): 1.20
- Log K o/w ([2]; pH = 7.4 (SBF), 37 °C): 1.27
- Association constant KA ([3]; 298.15 K): 19.06 ± 1.31 dm^3 mol^−1
- Limiting molar conductivity Λ0 ([3]; 298.15 K): 44.67 ± 0.06 S cm^2 mol^−1
- Association constant KA ([3]; 303.15 K): 7.36 ± 1.09 dm^3 mol^−1
- Limiting molar conductivity Λ0 ([3]; 303.15 K): 49.46 ± 0.06 S cm^2 mol^−1
- Association constant KA ([3]; 308.15 K): 2.04 ± 1.14 dm^3 mol^−1
- Limiting molar conductivity Λ0 ([3]; 308.15 K): 55.26 ± 0.07 S cm^2 mol^−1
- cmc ([4]; 293.15 K): 0.00385 mol/kg
- cmc ([4]; 298.15 K): 0.00395 mol/kg
- cmc ([4]; 303.15 K): 0.00402 mol/kg
- cmc ([4]; 308.15 K): 0.00407 mol/kg
- cmc ([4]; 313.15 K): 0.00411 mol/kg
- ionization degree α ([4]; 293.15 K): 0.8532
- ionization degree α ([4]; 298.15 K): 0.8429
- ionization degree α ([4]; 303.15 K): 0.8267
- ionization degree α ([4]; 308.15 K): 0.8151
- ionization degree α ([4]; 313.15 K): 0.7968
- ΔG^0m ([4]; 293.15 K): -26.77 kJ/mol
- ΔH^0m ([4]; 293.15 K): -4.36 kJ/mol
- ΔS^0m ([4]; 293.15 K): 76.44 J mol^−1 K^−1
- −TΔS^0m ([4]; 293.15 K): -22.41 kJ/mol
- ΔG^0m ([4]; 298.15 K): -27.39 kJ/mol
- ΔH^0m ([4]; 298.15 K): -3.65 kJ/mol
- ΔS^0m ([4]; 298.15 K): 79.65 J mol^−1 K^−1
- −TΔS^0m ([4]; 298.15 K): -23.75 kJ/mol
- ΔG^0m ([4]; 303.15 K): -28.19 kJ/mol
- ΔH^0m ([4]; 303.15 K): -2.88 kJ/mol
- ΔS^0m ([4]; 303.15 K): 83.51 J mol^−1 K^−1
- −TΔS^0m ([4]; 303.15 K): -25.32 kJ/mol
- ΔG^0m ([4]; 308.15 K): -28.90 kJ/mol
- ΔH^0m ([4]; 308.15 K): -2.02 kJ/mol
- ΔS^0m ([4]; 308.15 K): 87.26 J mol^−1 K^−1
- −TΔS^0m ([4]; 308.15 K): -26.89 kJ/mol
- ΔG^0m ([4]; 313.15 K): -29.80 kJ/mol
- ΔH^0m ([4]; 313.15 K): -1.08 kJ/mol
- ΔS^0m ([4]; 313.15 K): 91.70 J mol^−1 K^−1
- −TΔS^0m ([4]; 313.15 K): -28.72 kJ/mol
- cmc [5]: 0.00384 mol/kg
- N agg (aggregation number) [5]: 77
- Apparent molar volume at infinite dilution V^0 2,φ ([6]; 293.15 K): 386.51 ± 0.35 cm^3 mol^−1
- Apparent molar volume at infinite dilution V^0 2,φ ([6]; 298.15 K): 389.66 ± 0.38 cm^3 mol^−1
- Apparent molar volume at infinite dilution V^0 2,φ ([6]; 303.15 K): 392.77 ± 0.34 cm^3 mol^−1
- Apparent molar volume at infinite dilution V^0 2,φ ([6]; 308.15 K): 396.26 ± 0.38 cm^3 mol^−1
- MIC ([7]; E. coli, n = 3): 28.8 mM
- MIC [8]: 0.9 mM
- MIC ([9]; C. albicans, n = 3): 0.46 mM
- MIC ([10]; C. acnes, n = 3): 0.46 mM
- IC50 ([11]; A549, MTT, 24 h, n = 3): 0.71 mM
- IC50 ([12]; HepG2, MTT, 24 h, n = 3): 0.45 mM
